Results published in ChEMBL document CHEMBL1131232, “New azole antifungals. 3. Synthesis and antifungal activity of 3-substituted-4(3H)-quinazolinones” (J Med Chem, 1998).
In brackets after ≈: the same amount, converted by molar mass.

Key:
Assay type in all cases: functional
[1] = In vitro antifungal activity against 6 filamentous fungi
In short: (§1)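 Agar dilution on Kimmig's agar with 0.5% glycerol, using ATCC strains or clinical isolates. Drug stocks were 800 μg/mL in 50% ethanol, tested as 2-fold dilutions from 80 to 0.03 μg/mL. Inocula were 10⁵ cfu/mL. […] Geometric means took >80 as 160 and ≤0.03 as 0.03.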

Candida albicans [2] = test: In vivo antifungal activity against murine candidosis model after peroral administration with 1 mg/kg at various time intervals. (percent protection for 100% mortality with fluconazole-treated group.); settings: route oral
In short: (§2)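 Groups of 10 male mice were infected iv with 0.2 mL of C. albicans at 2 to 8×10^7 cfu/mL. Drug was given orally as a suspension in 1% Tween + 0.2% carboxymethylcellulose at 1, 4 and 24 h post-infection; controls got vehicle only. Survival was scored on days 3, 5, 7 and 9. Read-out was % survival on the day all untreated controls died, or on the day all mice given fluconazole at the same dose died.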

Candida albicans [3] = test: In vivo antifungal activity against murine candidosis model after peroral administration with 1 mg/kg at various time intervals. (percent protection for 100% mortality with untreated group); settings: route oral; in short: as §2
[4] = In vitro for antifungal activity against 10 yeasts; in short: as §1
Candida albicans [5] = test: In vivo antifungal activity against murine candidosis model after peroral administration with 0.5 mg/kg at various time intervals. (percent protection for 100% mortality with fluconazole-treated group.); settings: route oral; in short: as §2
Candida albicans [6] = test: In vivo antifungal activity against murine candidosis model after peroral administration with 0.5 mg/kg at various time intervals. (percent protection for 100% mortality with untreated group); settings: route oral; in short: as §2

| Compound | MIC ([1]; read-out: MIC) | Protection (Candida albicans [2]) | Protection (Candida albicans [3]) | MIC ([4]; read-out: MIC) | Protection (Candida albicans [5]) | Protection (Candida albicans [6]) | MIC [1] | MIC [4] |
| --- | --- | --- | --- | --- | --- | --- | --- | --- |
| C[C@@H](n1cnc2ccccc2c1=O)[C@](O)(Cn1cncn1)c1ccc(F)cc1F | 8.9 µg/mL (≈ 22.4 µM) | 0% | 10% | 1.2 µg/mL (≈ 3.02 µM) |  |  |  |  |
| C[C@@H](n1cnc2cc(N(C)C)c(F)cc2c1=O)[C@](O)(Cn1cncn1)c1ccc(F)cc1F | 22 µg/mL (≈ 48 µM) | 0% | 0% | 1.4 µg/mL (≈ 3.05 µM) |  |  |  |  |
| C[C@@H](n1cnc2cc(-n3cncn3)ccc2c1=O)[C@](O)(Cn1cncn1)c1ccc(F)cc1F | 80 µg/mL (≈ 172 µM) |  |  | 6.6 µg/mL (≈ 14.2 µM) | <50% | 70% |  |  |
| C[C@@H](n1cnc2cc(N3CCN(c4ccc(Cl)cc4)CC3)ccc2c1=O)[C@](O)(Cn1cncn1)c1ccc(F)cc1F | 2.8 µg/mL (≈ 4.73 µM) |  |  | 0.2 µg/mL (≈ 0.338 µM) | 0% | 60% |  |  |
| C[C@@H](n1cnc2cc(OCCF)ccc2c1=O)[C@](O)(Cn1cncn1)c1ccc(F)cc1F | 28 µg/mL (≈ 60.9 µM) |  |  | 1.4 µg/mL (≈ 3.05 µM) | 0% | 0% |  |  |
| C[C@@H](n1cnc2cc(NN)ccc2c1=O)[C@](O)(Cn1cncn1)c1ccc(F)cc1F | > 80 µg/mL |  |  | 15 µg/mL (≈ 35.1 µM) |  |  |  |  |
| C[C@@H](n1cnc2cc(N3CCOCC3)ccc2c1=O)[C@](O)(Cn1cncn1)c1ccc(F)cc1F | 35 µg/mL (≈ 72.5 µM) |  |  | 1.9 µg/mL (≈ 3.94 µM) | 0% | 20% |  |  |
| C[C@@H](n1cnc2c(Cl)cc(Cl)cc2c1=O)[C@](O)(Cn1cncn1)c1ccc(F)cc1F | > 80 µg/mL | 0% | 100% | 1.7 µg/mL (≈ 3.65 µM) |  |  |  |  |
| C[C@@H](n1cnc2ccc(Cl)cc2c1=O)[C@](O)(Cn1cncn1)c1ccc(F)cc1F | 50 µg/mL (≈ 116 µM) | 0% | 40% | 1 µg/mL (≈ 2.32 µM) |  |  |  |  |
| C[C@@H](n1cnc2cc3ccccc3cc2c1=O)[C@](O)(Cn1cncn1)c1ccc(F)cc1F | 45 µg/mL (≈ 101 µM) | 0% | 30% | 0.4 µg/mL (≈ 0.894 µM) |  |  |  |  |
| C[C@@H](n1cnc2cc(N3CCN(C)CC3)ccc2c1=O)[C@](O)(Cn1cncn1)c1ccc(F)cc1F | > 80 µg/mL |  |  | 19 µg/mL (≈ 38.3 µM) | 0% | 20% |  |  |
| C[C@@H](n1cnc2cc(N)c(F)cc2c1=O)[C@](O)(Cn1cncn1)c1ccc(F)cc1F | 50 µg/mL (≈ 116 µM) |  |  | 8.7 µg/mL (≈ 20.2 µM) |  |  |  |  |
| C[C@@H](n1cnc2cc(OCC(F)F)ccc2c1=O)[C@](O)(Cn1cncn1)c1ccc(F)cc1F | 25 µg/mL (≈ 52.4 µM) |  |  | 1.4 µg/mL (≈ 2.93 µM) | 0% | 100% |  |  |
| C[C@@H](n1cnc2cc(C(F)(F)F)ccc2c1=O)[C@](O)(Cn1cncn1)c1ccc(F)cc1F | 2.2 µg/mL (≈ 4.73 µM) |  |  | 0.7 µg/mL (≈ 1.5 µM) | 60% | 100% |  |  |
| Cc1cccc2c(=O)n([C@H](C)[C@](O)(Cn3cncn3)c3ccc(F)cc3F)cnc12 | 80 µg/mL (≈ 194 µM) | 0% | 10% | 2.3 µg/mL (≈ 5.59 µM) |  |  |  |  |
| CC[C@H]([C@H](C)O)n1ncn(-c2ccc(N3CCN(c4ccc5c(=O)n([C@H](C)[C@](O)(Cn6cncn6)c6ccc(F)cc6F)cnc5c4)CC3)cc2)c1=O | > 80 µg/mL |  |  | 32 µg/mL (≈ 44 µM) |  |  |  |  |
| CSc1ccc2c(=O)n([C@H](C)[C@](O)(Cn3cncn3)c3ccc(F)cc3F)cnc2c1 | 3.8 µg/mL (≈ 8.57 µM) |  |  | 0.5 µg/mL (≈ 1.13 µM) | 40% | 100% |  |  |
| C[C@@H](n1cnc2cc(NC(=O)C(F)(F)F)c(F)cc2c1=O)[C@](O)(Cn1cncn1)c1ccc(F)cc1F | 80 µg/mL (≈ 152 µM) |  |  | 8.1 µg/mL (≈ 15.4 µM) |  |  |  |  |
| C[C@@H](n1cnc2cc(S(C)(=O)=O)ccc2c1=O)[C@](O)(Cn1cncn1)c1ccc(F)cc1F | > 80 µg/mL |  |  | 11 µg/mL (≈ 23.1 µM) | 80% | 100% |  |  |
| C[C@@H](n1cnc2cc(N3CCN(c4ccc([N+](=O)[O-])cc4)CC3)ccc2c1=O)[C@](O)(Cn1cncn1)c1ccc(F)cc1F | > 80 µg/mL |  |  | 7.9 µg/mL (≈ 13.1 µM) |  |  |  |  |

| Compound | MIC ([1]; read-out: MIC) | Protection (Candida albicans [2]) | Protection (Candida albicans [3]) | MIC ([4]; read-out: MIC) | Protection (Candida albicans [5]) | Protection (Candida albicans [6]) | MIC [1] | MIC [4] |
| --- | --- | --- | --- | --- | --- | --- | --- | --- |
| C[C@@H](n1cnc2cc(-n3ncnn3)ccc2c1=O)[C@](O)(Cn1cncn1)c1ccc(F)cc1F | 57 µg/mL (≈ 122 µM) |  |  | 1.5 µg/mL (≈ 3.22 µM) |  |  |  |  |
| C[C@@H](n1cnc2cccc(Cl)c2c1=O)[C@](O)(Cn1cncn1)c1ccc(F)cc1F | 71 µg/mL (≈ 164 µM) | 0% | 0% | 3.1 µg/mL (≈ 7.18 µM) |  |  |  |  |
| CCC(CC)n1ncn(-c2ccc(N3CCN(c4ccc5ncn([C@H](C)[C@](O)(Cn6cncn6)c6ccc(F)cc6F)c(=O)c5c4)CC3)cc2)c1=O | 28 µg/mL (≈ 39.4 µM) |  |  | 3.7 µg/mL (≈ 5.21 µM) | 0% | 0% |  |  |
| C[C@@H](n1cnc2cc(OCC(F)(F)F)ccc2c1=O)[C@](O)(Cn1cncn1)c1ccc(F)cc1F | 15 µg/mL (≈ 30.3 µM) |  |  | 1 µg/mL (≈ 2.02 µM) | 100% | 100% |  |  |
| C[C@@H](n1cnc2cc(C(=N)NS(N)(=O)=O)ccc2c1=O)[C@](O)(Cn1cncn1)c1ccc(F)cc1F | > 80 µg/mL |  |  | 40 µg/mL (≈ 77.1 µM) | 0% | 0% |  |  |
| C[C@@H](n1cnc2cc(F)c(F)cc2c1=O)[C@](O)(Cn1cncn1)c1ccc(F)cc1F | 70 µg/mL (≈ 162 µM) | 0% | 10% | 1.7 µg/mL (≈ 3.92 µM) |  |  |  |  |
| C[C@@H](n1cnc2c(Br)cc(Br)cc2c1=O)[C@](O)(Cn1cncn1)c1ccc(F)cc1F | > 80 µg/mL | 0% | 10% | 2.6 µg/mL (≈ 4.68 µM) |  |  |  |  |
| C[C@@H](n1cnc2ccc(Br)cc2c1=O)[C@](O)(Cn1cncn1)c1ccc(F)cc1F | 45 µg/mL (≈ 94.5 µM) | 0% | 100% | 1.6 µg/mL (≈ 3.36 µM) |  |  |  |  |
| C[C@@H](n1cnc2cccc(F)c2c1=O)[C@](O)(Cn1cncn1)c1ccc(F)cc1F | 57 µg/mL (≈ 137 µM) | 0% | 0% | 4.3 µg/mL (≈ 10.4 µM) |  |  |  |  |
| Cc1cc(Br)c2ncn([C@H](C)[C@](O)(Cn3cncn3)c3ccc(F)cc3F)c(=O)c2c1 | > 80 µg/mL | 0% | 0% | 2.1 µg/mL (≈ 4.28 µM) |  |  |  |  |
| C[C@@H](n1cnc2cc(N3CCOC3=O)ccc2c1=O)[C@](O)(Cn1cncn1)c1ccc(F)cc1F | 80 µg/mL (≈ 166 µM) |  |  | 8.7 µg/mL (≈ 18 µM) |  |  |  |  |
| Cc1cccc2ncn([C@H](C)[C@](O)(Cn3cncn3)c3ccc(F)cc3F)c(=O)c12 | 40 µg/mL (≈ 97.2 µM) | 0% | 0% | 2.6 µg/mL (≈ 6.32 µM) |  |  |  |  |
| C[C@@H](n1cnc2cc(Cl)ccc2c1=O)[C@](O)(Cn1cncn1)c1ccc(F)cc1F (stereo in doubt; 75) [ALBACONAZOLE] |  |  |  |  |  |  | 33 µg/mL (≈ 76.4 µM) | 1 µg/mL (≈ 2.32 µM) |
| Cc1cc(C)c2ncn([C@H](C)[C@](O)(Cn3cncn3)c3ccc(F)cc3F)c(=O)c2c1 | > 80 µg/mL | 0% | 0% | 3.8 µg/mL (≈ 8.93 µM) |  |  |  |  |
| Cc1nc2cc(Cl)ccc2c(=O)n1[C@H](C)[C@](O)(Cn1cncn1)c1ccc(F)cc1F | 36 µg/mL (≈ 80.7 µM) |  |  | 6.6 µg/mL (≈ 14.8 µM) |  |  |  |  |
| C[C@@H](n1cnc2cc(C(N)=O)ccc2c1=O)[C@](O)(Cn1cncn1)c1ccc(F)cc1F | > 80 µg/mL |  |  | 25 µg/mL (≈ 56.8 µM) |  |  |  |  |
| C[C@@H](n1cnc2ccc(F)cc2c1=O)[C@](O)(Cn1cncn1)c1ccc(F)cc1F | > 80 µg/mL | 0% | 0% | 2.4 µg/mL (≈ 5.78 µM) |  |  |  |  |
| C[C@@H](n1cnc2cc(C#N)ccc2c1=O)[C@](O)(Cn1cncn1)c1ccc(F)cc1F | 3.5 µg/mL (≈ 8.29 µM) | 0% | 10% | 0.8 µg/mL (≈ 1.89 µM) |  |  |  |  |
| Cc1ccc2ncn([C@H](C)[C@](O)(Cn3cncn3)c3ccc(F)cc3F)c(=O)c2c1 | 45 µg/mL (≈ 109 µM) | 0% | 40% | 1.4 µg/mL (≈ 3.4 µM) |  |  |  |  |
